44 compounds from ChEMBL document CHEMBL1127506, “Novel ligands specific for mitochondrial benzodiazepine receptors: 6-arylpyrrolo[2,1-d][1,5]benzothiazepine derivatives. Synthesis, structure-activity relationships, and molecular modeling studies” (J Med Chem, 1994) can be followed below.

The target in the first assay is T1, Translocator protein (Rattus norvegicus, UniProt P16257). Briefly: Displacement of [3H]-PK 11195 from peripheral (mitochondrial) benzodiazepine receptor.
T1 sequence (P16257 whole entry, looked up): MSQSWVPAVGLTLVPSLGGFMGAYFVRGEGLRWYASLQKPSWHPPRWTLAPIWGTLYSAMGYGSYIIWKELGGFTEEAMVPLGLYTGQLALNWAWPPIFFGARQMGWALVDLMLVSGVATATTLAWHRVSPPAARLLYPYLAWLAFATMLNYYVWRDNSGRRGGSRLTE
As for `O=C1c2cccn2-c2ccccc2[S+]([O-])C1c1ccccc1` (centres undefined), the IC50 turned out to be 14700 nM.

Compound `CCCC(=O)OC1=C(c2ccc(OC)cc2)[S+]([O-])c2ccccc2-n2cccc21` (centres undefined) came in with an IC50 of 270 nM. On the same count and under the same terms, to `COc1ccc(C2=C(OC(C)=O)c3cccn3-c3ccccc3[S+]2[O-])cc1` (centres undefined) belongs 2090 nM; to `COc1ccc(C2=C(OC(C)=O)c3cccn3-c3cccc(Cl)c3S2)cc1`, 20 nM.

Take `CCCC(=O)OC1=C(c2ccccc2)Sc2ccccc2-n2cccc21`: the IC50 stood at 22 nM. Same read-out and setting: the same measure for `COc1ccc(C2Sc3ccccc3-n3cccc3C2=O)cc1` (centres undefined): 2090 nM. Still for that read-out and setting: the same measure for `CC(=O)OC1=C(c2ccccc2)Sc2c(Cl)cccc2-n2cccc21`: 8 nM. Still for that read-out and setting: the same measure for `COc1ccc(C2Sc3ccc(Cl)cc3-n3cccc3C2=O)cc1` (centres undefined): 1410 nM. `O=C1CSc2ccccc2-n2cccc21`: the concentration for half-maximal inhibition (IC50) was more than 14000 nM. The compound `CC(=O)OC1=C(c2ccccc2)Sc2cc(Cl)ccc2-n2cccc21` returned an IC50 of 230 nM. This counts as sub-micromolar. On the same count and under the same terms, the same measure for `CCC(=O)OC1=C(c2ccc(OC)cc2)Sc2ccc(Cl)cc2-n2cccc21`: 490 nM. For `COc1ccc(C2=C(OS(C)(=O)=O)c3cccn3-c3ccccc3S2)cc1`, the IC50 worked out at 95 nM. Same read-out and setting: to `COc1ccc(C2=C(OC(C)=O)c3cccn3-c3ccc(Cl)cc3S2)cc1` belongs 240 nM; to `CN(C)C(=O)OC1=C(c2ccccc2)Sc2ccccc2-n2cccc21`, 9 nM. For `COc1ccc(C2=C(OC(C)=O)c3cccn3-c3cc(OC)ccc3S2)cc1`, the IC50 turned out to be 1810 nM.

`CCC(=O)OC1=C(c2ccccc2)Sc2ccccc2-n2cccc21` came in with a concentration for half-maximal inhibition (IC50) of 67 nM. The same measure, in the same setting: to `COc1ccc(C2Sc3ccc(C(F)(F)F)cc3-n3cccc3C2=O)cc1` (centres undefined) belongs 6210 nM; to `COc1ccc(C2=C(OC(C)=O)c3cccn3-c3cc(Cl)ccc3S2)cc1`, 650 nM; to `CCC(=O)OC1=C(c2ccc(OC)cc2)Sc2ccccc2-n2cccc21`, 30 nM. On the same count and under the same terms, to `O=C1c2cccn2-c2ccccc2SC1c1ccccc1` (centres undefined) belongs 1220 nM. The compound `CCC(=O)OC1=C(c2ccc(OC)cc2)Sc2ccc(C(F)(F)F)cc2-n2cccc21` showed an IC50 of 2950 nM. This IC50 lies about 2.4-fold higher than the previous one. `CC(=O)OC1=C(c2ccccc2)Sc2ccc(Cl)cc2-n2cccc21` yielded an IC50 of 560 nM.

`CC(=O)OC1=C(c2ccccc2)Sc2ccccc2-n2cccc21` came in with an IC50 of 20 nM. Same read-out and setting: the same measure for `COc1ccc(C2=C(OC(=O)N(C)C)c3cccn3-c3ccccc3S2)cc1`: 9 nM.

For the compound `COc1ccc(C2=C(OC(C)=O)c3cccn3-c3ccccc3S2)cc1`, the half-maximal inhibitory concentration (IC50) was 34 nM.

As for `COc1ccc(C2=C(OC(C)=O)c3cccn3-c3cc(C(F)(F)F)ccc3S2)cc1`, the IC50 was determined as 4530 nM.

`COc1ccc(C2=C(OC(C)=O)c3cccn3-c3ccccc3S2(=O)=O)cc1` yielded a half-maximal inhibitory concentration (IC50) of 640 nM. On the same count and under the same terms, to `CCCC(=O)OC1=C(c2ccc(OC)cc2)Sc2ccccc2-n2cccc21` belongs 28 nM. Turning to `CCC(=O)OC1=C(c2ccccc2)Sc2ccc(Cl)cc2-n2cccc21`, the half-inhibitory concentration (IC50) worked out at 820 nM. This IC50 is about 29-fold higher than that of the compound before. The same measure, in the same setting: to `COc1ccc(C2=C(OC(=O)N(C)C)c3cccn3-c3cc(C(F)(F)F)ccc3S2)cc1` belongs 290 nM.

Take `COc1ccc(C2=C(OC(=O)N(C)C)c3cccn3-c3cc(Cl)ccc3S2)cc1`: the IC50 amounted to 170 nM. On the same count and under the same terms, the same measure for `CS(=O)(=O)OC1=C(c2ccccc2)Sc2ccccc2-n2cccc21`: 60 nM; for `CC(=O)OC1=C(c2ccccc2)[S+]([O-])c2ccccc2-n2cccc21` (centres undefined): 690 nM; for `CCCCC(=O)OC1=C(c2ccccc2)Sc2ccccc2-n2cccc21`: 48 nM. Same read-out and setting: to `CCCCCC(=O)OC1=C(c2ccccc2)Sc2ccccc2-n2cccc21` belongs 23 nM; to `COc1ccc(C2C(=O)c3cccn3-c3ccccc3[S+]2[O-])cc1` (centres undefined), 23000 nM; to `CC(=O)OC1=C(c2ccccc2)S(=O)(=O)c2ccccc2-n2cccc21`, 1140 nM.

Another assay concerns the target T1, Translocator protein. In words: Displacement of [3H]-PK 11195 from peripheral (mitochondrial) benzodiazepine receptor (inactive). The gist of the method: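 Male CD rat cortex (about 150 g) homogenized in ice-cold 50 mM PBS, pH 7.4, spun at 50000g for 10 min, and washed three times. 10 mg original wet tissue incubated with 1 nM [3H]PK 11195 and 8–12 drug concentrations (highest 10^-5 M) for 120 min at 4 °C. Nonspecific binding with 1 μM PK 11195. GF/B filtration, scintillation counting, triplicate points, IC50 by nonlinear curve fitting.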
Regarding `COc1ccc(C2=C(OC(=O)c3ccncc3)c3cccn3-c3ccccc3S2)cc1`, the IC50 entry was “Not Active”. Turning to `COc1ccc(C2=C(OC(=O)c3cccnc3)c3cccn3-c3ccccc3S2)cc1`, the IC50 result is recorded as “Not Active”. Still for that read-out and setting: to `COc1ccc(C2=C(OC(=O)c3c(OC)cc(OC)cc3OC)c3cccn3-c3ccccc3S2)cc1` belongs “Not Active”. For the compound `O=C1c2cccn2-c2ccccc2S(=O)(=O)C1c1ccccc1` (centres undefined), the concentration for half-maximal inhibition (IC50) entry was “Not Active”. `COc1ccc(C2=C(OC(=O)c3c(OC)cc(OC)cc3OC)c3cccn3-c3cc(Cl)ccc3S2)cc1`: the IC50 result was “Not Active”. Still for that read-out and setting: to `COc1ccc(C2=C(OC(=O)c3c(OC)cc(OC)cc3OC)c3cccn3-c3cc(C(F)(F)F)ccc3S2)cc1` belongs “Not Active”; to `COc1ccc([C@H]2Sc3ccccc3-n3cccc3[C@H]2OC(C)=O)cc1`, “Not Active”.
